Laboratory results: ChEMBL document CHEMBL4049389, “Design, synthesis and biological evaluation of aminobenzyloxyarylamide derivatives as selective κ opioid receptor antagonists” (Eur J Med Chem, 2017)
pIC50, pKi: −log10 of the molar value. Activity calls are given as the source filed them. The rule behind the calls is not given here.

How the values were obtained:
Mu-type opioid receptor [1] = target: T1, Mu-type opioid receptor (Homo sapiens, UniProt P35372); test: Displacement of [3H]DAMGO from recombinant human mu-opioid receptor expressed in CHO cell membranes at 1 X 10^-5 M after 60 mins by liquid scintillation counting method relative to control
T1 sequence (P35372 whole entry): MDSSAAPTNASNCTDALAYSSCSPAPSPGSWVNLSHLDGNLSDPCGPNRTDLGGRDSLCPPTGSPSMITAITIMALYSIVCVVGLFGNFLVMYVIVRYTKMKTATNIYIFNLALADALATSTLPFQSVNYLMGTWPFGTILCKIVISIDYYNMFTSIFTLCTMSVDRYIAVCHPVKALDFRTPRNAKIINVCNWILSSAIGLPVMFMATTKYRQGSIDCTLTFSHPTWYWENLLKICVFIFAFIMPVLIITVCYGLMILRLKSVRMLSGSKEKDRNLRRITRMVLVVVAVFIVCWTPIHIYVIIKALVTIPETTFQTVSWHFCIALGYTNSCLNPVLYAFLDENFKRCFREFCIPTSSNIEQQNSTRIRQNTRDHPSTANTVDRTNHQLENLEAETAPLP
Summary of the method: (§1)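 Single-concentration radioligand displacement in membranes from CHO (κ, μ) or HEK293 (δ) cells expressing human receptors. Radioligands were [3H]-U69,593, [3H]-DAMGO and [3H]-DPDPE, incubated in Tris-HCl at 25 °C for 60 min, filtered and counted by scintillation. Read-out was percent inhibition of specific binding; assays were done in duplicate.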

[2] = target: T2, Delta-type opioid receptor (Homo sapiens, UniProt P41143); test: Displacement of [3H]DPDPE from recombinant human delta-opioid receptor expressed in HEK293 cell membranes at 1 X 10^-5 M after 60 mins by liquid scintillation counting method relative to control; summary of the method: as §1
T2 sequence (P41143 whole entry): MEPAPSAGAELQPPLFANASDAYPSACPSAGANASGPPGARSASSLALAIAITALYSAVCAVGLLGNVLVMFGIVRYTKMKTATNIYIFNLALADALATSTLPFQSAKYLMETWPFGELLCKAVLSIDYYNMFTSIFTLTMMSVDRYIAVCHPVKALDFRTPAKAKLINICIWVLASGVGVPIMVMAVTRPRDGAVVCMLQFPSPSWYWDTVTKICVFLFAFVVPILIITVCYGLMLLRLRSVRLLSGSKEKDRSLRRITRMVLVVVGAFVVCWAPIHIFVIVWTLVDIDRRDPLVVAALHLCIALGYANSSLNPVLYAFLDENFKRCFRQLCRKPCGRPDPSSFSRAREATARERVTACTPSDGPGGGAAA

[3] = target: T3, Kappa-type opioid receptor (Homo sapiens, UniProt P41145); test: Displacement of [3H]U69593 from recombinant human kappa-opioid receptor expressed in CHO cell membranes at 1 X 10^-5 M after 60 mins by liquid scintillation counting method relative to control; summary of the method: as §1
T3 sequence (P41145 whole entry): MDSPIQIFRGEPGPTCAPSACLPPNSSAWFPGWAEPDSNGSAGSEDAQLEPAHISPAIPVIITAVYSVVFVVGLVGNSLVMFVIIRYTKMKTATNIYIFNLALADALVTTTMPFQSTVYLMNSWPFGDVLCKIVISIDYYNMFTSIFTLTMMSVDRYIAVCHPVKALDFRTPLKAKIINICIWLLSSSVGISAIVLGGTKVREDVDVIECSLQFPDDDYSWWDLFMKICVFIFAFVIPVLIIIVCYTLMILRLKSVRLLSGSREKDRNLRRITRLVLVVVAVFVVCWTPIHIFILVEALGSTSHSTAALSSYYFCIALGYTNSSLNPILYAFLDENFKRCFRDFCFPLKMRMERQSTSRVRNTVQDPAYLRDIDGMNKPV

Mu-type opioid receptor [4] = target: T1, Mu-type opioid receptor; test: Displacement of [3H]DAMGO from recombinant human mu-opioid receptor expressed in CHO cell membranes at 1 X 10^-6 M after 60 mins by liquid scintillation counting method relative to control; summary of the method: as §1
[5] = target: T3, Kappa-type opioid receptor; test: Displacement of [3H]U69593 from recombinant human kappa-opioid receptor expressed in CHO cell membranes at 1 X 10^-6 M after 60 mins by liquid scintillation counting method relative to control; summary of the method: as §1
[6] = target: T2, Delta-type opioid receptor; test: Displacement of [3H]DPDPE from recombinant human delta-opioid receptor expressed in HEK293 cell membranes at 1 X 10^-6 M after 60 mins by liquid scintillation counting method relative to control; summary of the method: as §1
Homo sapiens [7] = species: Homo sapiens; test: Selectivity ratio of Ki for displacement of [3H]DAMGO from recombinant human mu-opioid receptor expressed in CHO cell membranes to Ki for displacement of [3H]U69593 from recombinant human kappa-opioid receptor expressed in CHO cell membranes
[8] = target: T2, Delta-type opioid receptor; test: Displacement of [3H]DPDPE from recombinant human delta-opioid receptor expressed in HEK293 cell membranes after 60 mins by liquid scintillation counting method
Mu-type opioid receptor [9] = target: T1, Mu-type opioid receptor; test: Displacement of [3H]DAMGO from recombinant human mu-opioid receptor expressed in CHO cell membranes after 60 mins by liquid scintillation counting method
[10] = target: T3, Kappa-type opioid receptor; test: Displacement of [3H]U69593 from recombinant human kappa-opioid receptor expressed in CHO cell membranes after 60 mins by liquid scintillation counting method
Homo sapiens [11] = species: Homo sapiens; test: Selectivity ratio of Ki for displacement of [3H]DPDPE from recombinant human delta-opioid receptor expressed in HEK293 cell membranes to Ki for displacement of [3H]U69593 from recombinant human kappa-opioid receptor expressed in CHO cell membranes
[12] = target: T3, Kappa-type opioid receptor; test: Antagonist activity at recombinant human kappa-opioid receptor expressed in CHO cell membranes assessed as inhibition of U69593-induced [35S]GTPgammaS binding after 4 hrs by microbeta scintillation counting method; format: functional
Summary of the method: (§2)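 Membranes from CHO cells (κ, μ) or HEK293 cells (δ) expressing human opioid receptors. Assay buffer was 20 mM HEPES pH 7.4, 5 mM MgCl2, 100 mM NaCl, 1 mM EDTA, 1 mM DTT with GDP. GTP-γ-35S was 0.5 nM final. Agonist at ~80% max stimulation: U69,593 300 nM (κ), DAMGO (μ), DPDPE 30 nM (δ). Read by WGA SPA, 11-point curves, four-parameter fit; mean ± SEM of ≥3 experiments.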

Mus musculus [13] = test: Anxiolytic activity in ICR mouse assessed as increase in number of open arm entries at 30 mg/kg, ip administered 30 mins prior to test measured for 5 mins by elevated plus maze test; format: functional, organism-based
Summary of the method: (§3)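 Male ICR mice (18–22 g), 10 per group, adapted ≥1 h. Dosed i.p. with saline vehicle 30 min pretest. Maze elevated 50 cm; each mouse started on the central platform facing an open arm. Entries and time in open and closed arms were video-tracked over 5 min, expressed as OE/(CE+OE) and OT/(OT+CT); mean ± SEM.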

Homo sapiens [14] = species: Homo sapiens; test: Selectivity ratio of IC50 for antagonist activity at recombinant human mu-opioid receptor expressed in CHO cell membranes assessed as inhibition of DAMGO-induced [35S]GTPgammaS binding to IC50 for antagonist activity at recombinant human kappa-opioid receptor expressed in CHO cell membranes assessed as inhibition of U69593-induced [35S]GTPgammaS binding; summary of the method: as §2
Mu-type opioid receptor [15] = target: T1, Mu-type opioid receptor; test: Antagonist activity at recombinant human mu-opioid receptor expressed in CHO cell membranes assessed as inhibition of DAMGO-induced [35S]GTPgammaS binding after 4 hrs by microbeta scintillation counting method; format: functional; summary of the method: as §2
Mus musculus [16] = test: Anxiolytic activity in ICR mouse assessed as increase in time spent on open arms at 30 mg/kg, ip administered 30 mins prior to test measured for 5 mins by elevated plus maze test; format: functional, organism-based; summary of the method: as §3
[17] = target: T2, Delta-type opioid receptor; test: Antagonist activity at recombinant human delta-opioid receptor expressed in HEK293 cell membranes assessed as inhibition of DPDPE-induced [35S]GTPgammaS binding after 2 hrs by microbeta scintillation counting method; format: functional; summary of the method: as §2
Homo sapiens [18] = species: Homo sapiens; test: Selectivity ratio of IC50 for antagonist activity at recombinant human delta-opioid receptor expressed in HEK293 cell membranes assessed as inhibition of DPDPE-induced [35S]GTPgammaS binding to IC50 for antagonist activity at recombinant human kappa-opioid receptor expressed in CHO cell membranes assessed as inhibition of U69593-induced [35S]GTPgammaS binding; summary of the method: as §2
Mus musculus [19] = test: Antidepressant-like activity in ICR mouse assessed as decrease in immobility time at 30 mg/kg, ip administered 30 mins prior to test measured for last 4 mins of 6 mins observation by forced swim test; format: functional, organism-based
Summary of the method: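 Male ICR mice (20–25 g), 10 per group, adapted ≥15 min before testing. Dosed i.p. with saline vehicle 30 min pretest. Each mouse was placed in a cylinder 10 cm wide with water 6 cm deep at 25 °C for 6 min. Immobility was scored over the last 4 min; mean ± SEM.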

SMILES | inhibition (Mu-type opioid receptor [1]) [%] | inhibition [2] [%] | inhibition [3] [%] | inhibition (Mu-type opioid receptor [4]) [%] | inhibition [5] [%] | inhibition [6] [%] | Ratio Ki (Homo sapiens [7]) | pKi [8] | pKi (Mu-type opioid receptor [9]) | pKi [10] | Ratio Ki (Homo sapiens [11]) | pIC50 [12] | Activity (Mus musculus [13]) | Ratio IC50 (Homo sapiens [14]) | pIC50 (Mu-type opioid receptor [15]) | Activity (Mus musculus [16]) | pIC50 [17] | Ratio IC50 (Homo sapiens [18]) | Activity (Mus musculus [19])
NC(=O)c1ccc(Oc2ccc(CN3CCCC3c3ccc(F)cc3)cc2)c2ccccc12 (stereo not drawn) | 0 | 0 | 39 | 0 | 13.8 | 0 | – | – | – | – | – | – | – | – | – | – | – | – | –
COc1ccc(C2CCCN2Cc2ccc(Oc3ccc(C(N)=O)c4ccccc34)cc2)cc1 (stereo not drawn) | 15 | 9 | 80.5 | 0 | 46.5 | 0 | > 2.2 | < 5.00 | < 5.00 | 5.34 | > 2.2 | – | – | – | – | – | – | – | –
NC(=O)c1ccc(Oc2ccc(CN3CCCC3c3cccc(Cl)c3)cc2)c2ccccc12 (stereo not drawn) | 0 | 0 | 64.1 | 0 | 31.4 | 0 | – | – | – | – | – | – | – | – | – | – | – | – | –
Cc1cc(C)cc(C2CCCN2Cc2ccc(Oc3ccc(C(N)=O)c4ccccc34)cc2)c1 (stereo not drawn) | 0 | 0 | 23.7 | 0 | 12.2 | 0 | – | – | – | – | – | – | – | – | – | – | – | – | –
NC(=O)c1ccc(Oc2ccc(CN3CCCC3c3cccc(F)c3)cc2)c2ccccc12 (stereo not drawn) | 0 | 4 | 57.9 | 0 | 27.7 | 2.3 | – | – | – | – | – | – | – | – | – | – | – | – | –
Cc1cc(C)cc(C2CCCN2Cc2ccc(Oc3ccc(C(N)=O)cc3)c(Cl)c2)c1 (stereo not drawn) | 99.1 | 87.5 | 100 | 78.8 | 99.3 | 36.5 | 0.85 | 6.31 | 7.49 | 7.42 | 13 | – | – | – | – | – | – | – | –
Cc1cc(C)cc(C2CCCN2Cc2ccc(Oc3ccc(C(N)=O)cc3F)cc2)c1 (racemic) | 93.6 | 87.2 | 100 | 56.1 | 97 | 45.5 | 7.6 | 7.04 | 7.04 | 7.92 | 7.6 | 8.18 | Active | 3.4 | 7.65 | Active | 7.02 | 14.3 | Active
Cc1cc(C)cc(C2CCCN2Cc2ccc(Oc3ccc(C(N)=O)cc3F)c(Cl)c2)c1 (stereo not drawn) | 94.2 | 92.4 | 100 | 51.4 | 98.5 | 54.1 | 14 | 6.72 | 6.66 | 7.80 | 12.2 | 8.03 | Active | 15.5 | 6.84 | Active | 7.80 | 1.7 | Active
NC(=O)c1ccc(Oc2ccc(CN3CCCC3c3cccnc3)cc2)c2ccccc12 (stereo not drawn) | 52.2 | 0 | 12 | 11.3 | 5.1 | 0 | – | – | – | – | – | – | – | – | – | – | – | – | –
Cc1cc(C)cc(C2CCCN2Cc2ccc(Oc3ccc(C(N)=O)cc3F)c(F)c2)c1 (stereo not drawn) | 96.8 | 89.2 | 98.7 | 73.4 | 95.8 | 37.4 | 0.65 | 6.37 | 7.55 | 7.37 | 10.1 | – | – | – | – | – | – | – | –
Cc1cc(C)cc(C2CCCN2Cc2ccc(Oc3ccc(C(N)=O)cc3)c(F)c2)c1 (stereo not drawn) | 95.3 | 97.1 | 100 | 71 | 98.8 | 45.5 | 2.13 | 6.57 | 7.20 | 7.53 | 9 | – | – | – | – | – | – | – | Active
Cc1cccc(C2CCCN2Cc2ccc(Oc3ccc(C(N)=O)c4ccccc34)cc2)c1 (stereo not drawn) | 16.3 | 0 | 86.9 | 0 | 39.9 | 0 | > 5.8 | < 5.00 | < 5.00 | 5.76 | > 5.8 | – | Active | – | – | Active | – | – | Active
Cc1ccccc1C1CCCN1Cc1ccc(Oc2ccc(C(N)=O)c3ccccc23)cc1 (stereo not drawn) | 0 | 2.9 | 34 | 0 | 13.9 | 0 | – | – | – | – | – | – | – | – | – | – | – | – | –
